The text below walks through data of ChEMBL document CHEMBL1146500, “Novel caprolactones from a marine streptomycete” (2004).

Molecules are shown by their SMILES. Converted amounts (≈) assume the structure as drawn.

Broadly, the GI50 is the concentration at which growth is held to half of that of the control. Read a low GI50 as greater sensitivity of the cells. By TGI is commonly meant the concentration at which net growth stops. Low readings indicate greater sensitivity of the cells, high ones lower sensitivity of the cells.

Format in all cases: functional
The test system of one assay is Artemia salina. Put plainly: Antimicrobial activity against Artemia salina at 70 ug by agar diffusion test. The conditions noted are these: read-out: IZ. The essentials: (§1)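 Agar diffusion test: 70 µg of sample applied per 9 mm diameter platelet. Read-out is the diameter of the growth-inhibition zone in mm.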
The next assay deals with Rhizomucor miehei. Put plainly: Antimicrobial activity against Mucor miehei at 70 ug by agar diffusion test. The conditions noted are these: read-out: IZ. The essentials: as §1
In assay [1] the test system is Streptomyces viridochromogenes. Put plainly: Antimicrobial activity against Streptomyces viridochromogenes at 70 ug by agar diffusion test. The conditions noted are these: read-out: IZ. The essentials:
as §1
(Agar diffusion results depend on both activity and mobility in agar.)

The subject of a further assay is MCF7. Put plainly: Cytotoxicity against human MCF7 cells. An outline of the steps: (§2)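 In vitro growth inhibition of human cancer cell lines was measured following the NCI guidelines. Cell lines: HM02 (gastric adenocarcinoma), HepG2 (hepatocellular carcinoma) and MCF 7 (breast adenocarcinoma).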
For another assay, the system named is Escherichia coli. Put plainly: Antimicrobial activity against Escherichia coli at 70 ug by agar diffusion test. Particulars: read-out: IZ. An outline of the steps:
as §1

For assay [2], the system named is HepG2. Put plainly: Cytotoxicity against human HepG2 cells. An outline of the steps: as §2
The next assay deals with Chlorella vulgaris. Put plainly: Antimicrobial activity against Chlorella vulgaris at 70 ug by agar diffusion test. Particulars: read-out: IZ. The essentials:
as §1

In another assay the test system is Chlorella sorokiniana. Put plainly: Antimicrobial activity against Chlorella sorokiniana at 70 ug by agar diffusion test. Particulars: read-out: IZ. The essentials:
as §1

The test system of a further assay is Bacillus subtilis. Put plainly: Antimicrobial activity against Bacillus subtilis at 70 ug by agar diffusion test. Particulars: read-out: IZ. An outline of the steps: as §1
Another assay has as its system Staphylococcus aureus. Put plainly: Antimicrobial activity against […] at 70 ug by agar diffusion test. The conditions noted are these: read-out: IZ. An outline of the steps:
as §1

For the next assay, the system named is Desmodesmus subspicatus. Put plainly: Antimicrobial activity against Scenedesmus subspicatus at 70 ug by agar diffusion test. The conditions noted are these: read-out: IZ. An outline of the steps: as §1
Assay [3] is described as follows: Cytotoxicity against human HM02 cells. An outline of the steps:
as §2

The subject of a further assay is Candida albicans. Put plainly: Antimicrobial activity against Candida albicans at 70 ug by agar diffusion test. Particulars: read-out: IZ. An outline of the steps: as §1
Assay [4] relates to HepG2. Put plainly: Cell cycle arrest in human HepG2 cells by accumulation at G1 phase at 5 ug/mL after 24 hrs by PI staining. The essentials: (§3)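 HepG2 cells were exposed for 24 h, trypsinized, and washed in RPMI 1640 with 1% fetal bovine serum. They were stained 15 min at room temperature in the dark in 150 µg/mL propidium iodide, 1% Triton X-100, 1% BSA and 4 mM sodium citrate, pH 7.4. RNase A was then added for 30 min at room temperature. Output is % cells per phase, mean ± SE of three independent experiments, t-test versus control.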

Assay [5] has as its system HepG2. Put plainly: Cell cycle arrest in human HepG2 cells by accumulation at subG1 phase at 5 ug/mL after 24 hrs by PI staining. An outline of the steps: as §3
For assay [6], the system named is HepG2. Put plainly: Cell cycle arrest in human HepG2 cells by accumulation at S phase at 5 ug/mL after 24 hrs by PI staining. An outline of the steps:
as §3

In assay [7] the test system is HepG2. Put plainly: Cell cycle arrest in human HepG2 cells by accumulation at G2/M phase at 5 ug/mL after 24 hrs by PI staining. The essentials: as §3

As for `CC(C)CCC[C@H]1CCCCC(=O)O1`, the zone of inhibition at 70 µg/disc is 0 mm in the assay on Artemia salina; 11 mm in the assay with Rhizomucor miehei; 13 mm in [1]; 0 mm in the assay on Escherichia coli; 11 mm with Chlorella vulgaris; 12 mm in the assay on Chlorella sorokiniana. Besides, the zone of inhibition at 70 µg/disc in the assay on Bacillus subtilis stood at 0 mm; in the assay on Staphylococcus aureus it was 0 mm; in the assay with Desmodesmus subspicatus, 11 mm; with Candida albicans, 0 mm. For the same compound, the 50% growth inhibitory concentration (GI50) in the assay with MCF7 was found to be 0.11 µg/mL (≈ 0.555 µM); with HepG2 [2], 2.2 µg/mL (≈ 11.1 µM); in [3] it was 2.7 µg/mL (≈ 13.6 µM). In addition, the TGI in the assay on MCF7 stood at 4 µg/mL (≈ 20.2 µM); in the assay on HepG2 [2] it was 6.8 µg/mL (≈ 34.3 µM); in assay [3] it was 6.1 µg/mL (≈ 30.8 µM).
On to `CC[C@H](C)CCC[C@H]1CCCCC(=O)O1`, for which the zone of inhibition at 70 µg/disc with Artemia salina is 0 mm; in the assay on Rhizomucor miehei, 15 mm; in [1], 15 mm; with Escherichia coli, 0 mm; with Chlorella vulgaris, 15 mm; with Chlorella sorokiniana it was 22 mm. In addition, the zone of inhibition at 70 µg/disc in the assay on Bacillus subtilis is 0 mm; in the assay with Staphylococcus aureus, 11 mm; in the assay with Desmodesmus subspicatus, 20 mm; with Candida albicans, 11 mm. For the same compound, the Activity came to 73.7% in the assay on HepG2 [4], 5.7% in the assay with HepG2 [5], 11% with HepG2 [6] and 9.8% with HepG2 [7]. The GI50 in the assay on MCF7 is 0.12 µg/mL (≈ 0.565 µM); in the assay with HepG2 [2] it was 1.4 µg/mL (≈ 6.59 µM); in assay [3], 1.9 µg/mL (≈ 8.95 µM). The TGI in the assay with MCF7 was found to be 2.6 µg/mL (≈ 12.2 µM); with HepG2 [2] it was 5.7 µg/mL (≈ 26.8 µM); in assay [3], 5.6 µg/mL (≈ 26.4 µM).
